ChEMBL document CHEMBL1138097, “Lysine sulfonamides as novel HIV-protease inhibitors: Nepsilon-acyl aromatic alpha-amino acids” (Bioorg Med Chem Lett, 2006)

Experiments:
[1] = molecular target: Human immunodeficiency virus type 1 protease (Human immunodeficiency virus 1, UniProt Q72874); test: Inhibition of HIV aspartyl protease
How it was run: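 Assayed on purified HIV protease with a fluorescence rate readout (RFU/min). IC50 was taken from a dose–response curve. Ki came from fitting initial rates (200–600 s) to a tight-binding equation that accounts for protease concentration. Values are means of at least two experiments.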

[2] = test system: Human immunodeficiency virus 1; test: Antiviral activity against HIV1 multi PI resistant strain 4596; type: functional, organism-based; details: Human immunodeficiency virus 1, 4596
How it was run: (§1)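 EC50 values come from a whole-cell cytopathic anti-viral assay, reported as the mean of at least three experiments. For line 2, the multi-PI-resistant strain 4596 carries protease mutations 82T, 84V, 10R and 63P. For line 1, the saquinavir-resistant strain SaqR carries protease mutations 48V and 90M.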

[3] = test system: Human immunodeficiency virus 1; test: Antiviral activity against HIV1 NL4-3 in MT4 cells; type: functional, organism-based; details: Human immunodeficiency virus 1, NL4-3, MT4
How it was run: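 Whole-cell cytopathic assay in MT-4 cells infected with the molecular clone HIV-1 NL4-3. EC50 is the mean of at least two experiments.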

[4] = test system: Human immunodeficiency virus 1; test: Antiviral activity against HIV1 Saquinavir resistant strain SaqR; type: functional, organism-based; details: Human immunodeficiency virus 1, SaqR; how it was run: as §1

SMILES | IC50 [1] [nM] | EC50 [2] [nM] | EC50 [3] [nM] | EC50 [4] [nM]
CC(C)CN([C@H](CO)CCCCNC(=O)[C@@H](NC(=O)c1ccccn1)C(c1ccccc1)c1ccccc1)S(=O)(=O)c1ccc(N)cc1 | 0.46 | 161 | 68 | 
CC(C)CN([C@H](CO)CCCCNC(=O)[C@@H](NC(=O)N1CCOCC1)C(c1ccccc1)c1ccccc1)S(=O)(=O)c1ccc(N)cc1 | 0.51 |  | 78 | 
COC(=O)N[C@@H](C(=O)NCCCC[C@@H](CO)N(CC(C)C)S(=O)(=O)c1ccc(N)cc1)C(c1ccccc1)c1ccccc1 | 13 |  | 850 | 
CC(C)CN([C@H](CO)CCCCNC(=O)[C@@H](NC(=O)c1ccncc1)C(c1ccccc1)c1ccccc1)S(=O)(=O)c1ccc(N)cc1 | 0.65 | 26 | 32 | 
Cc1ncccc1C(=O)N[C@H](C(=O)NCCCC[C@@H](CO)N(CC(C)C)S(=O)(=O)c1ccc(N)cc1)C(c1ccccc1)c1ccccc1 | 0.4 | 36 | 42 | 
CC(=O)N[C@H](C(=O)NCCCC[C@@H](CO)N(CC(C)C)S(=O)(=O)c1ccc(N)cc1)C(c1ccccc1)c1ccccc1 | 1.5 | 66 | 66 | 
CC(C)CN([C@H](CO)CCCCNC(=O)[C@@H](N)C(c1ccccc1)c1ccccc1)S(=O)(=O)c1ccc(N)cc1 | 0.5 | 43 | 44 | 
COc1cc(C(=O)N[C@@H](C(=O)NCCCC[C@@H](CO)N(CC(C)C)S(=O)(=O)c2ccc(N)cc2)C(c2ccccc2)c2ccccc2)ccc1O | 0.5 | 23 | 14 | 
CC(C)CN([C@H](CO)CCCCNC(=O)[C@@H](NC(=O)c1ncccc1O)C(c1ccccc1)c1ccccc1)S(=O)(=O)c1ccc(N)cc1 | 0.9 | 186 | 153 | 
CC(C)CN([C@H](CO)CCCCNC(=O)[C@@H](NC(=O)OCc1ccccn1)C(c1ccccc1)c1ccccc1)S(=O)(=O)c1ccc(N)cc1 | 0.12 | 18 | 17 | 14
COC(=O)N[C@H](Cc1cccc2ccccc12)C(=O)NCCCC[C@@H](CO)N(CC(C)C)S(=O)(=O)c1ccc(N)cc1 | 1.2 |  | 120 | 
COC(=O)N[C@H](Cc1ccc2ccccc2c1)C(=O)NCCCC[C@@H](CO)N(CC(C)C)S(=O)(=O)c1ccc(N)cc1 | 1.2 |  | 258 | 
COC(=O)N[C@H](Cc1ccccc1-c1ccccc1)C(=O)NCCCC[C@@H](CO)N(CC(C)C)S(=O)(=O)c1ccc(N)cc1 | 0.521 |  | 200 | 
COC(=O)N[C@H](Cc1ccccc1)C(=O)NCCCC[C@@H](CO)N(CC(C)C)S(=O)(=O)c1ccc(N)cc1 | 12 |  | 2000 | 
COC(=O)N[C@@H](C(=O)NCCCC[C@@H](CO)N(CC(C)C)S(=O)(=O)c1ccc(N)cc1)c1ccccc1 | > 300 |  |  | 
COC(=O)N[C@H](CCc1ccccc1)C(=O)NCCCC[C@@H](CO)N(CC(C)C)S(=O)(=O)c1ccc(N)cc1 | 40 |  | 9000 | 
COC(=O)N(C)[C@H](Cc1ccccc1)C(=O)NCCCC[C@@H](CO)N(CC(C)C)S(=O)(=O)c1ccc(N)cc1 | 6.5 |  | 1000 | 
CC(C)CN([C@H](CO)CCCCNC(=O)[C@@H](NC(=O)c1cccnc1)C(c1ccccc1)c1ccccc1)S(=O)(=O)c1ccc(N)cc1 | 0.68 | 25 | 39 | 

SMILES | IC50 [1] [nM] | EC50 [2] [nM] | EC50 [3] [nM] | EC50 [4] [nM]
CC(C)CN([C@H](CO)CCCCNC(=O)[C@@H](NC(=O)OCc1cccnc1)C(c1ccccc1)c1ccccc1)S(=O)(=O)c1ccc(N)cc1 | 0.48 | 18 | 18 | 
COC(=O)N[C@@H](C(=O)NCCCC[C@H](CO)N(CC(C)C)S(=O)(=O)c1ccc(N)cc1)C(c1ccccc1)c1ccccc1 | > 300 |  | > 100000 | 
CC(C)CN([C@H](CO)CCCCNC(=O)[C@@H](NC(=O)Cc1cccnc1)C(c1ccccc1)c1ccccc1)S(=O)(=O)c1ccc(N)cc1 | 0.24 | 128 | 194 | 
CC(C)CN([C@H](CO)CCCCNC(=O)[C@@H](NC(=O)c1cccc(O)c1)C(c1ccccc1)c1ccccc1)S(=O)(=O)c1ccc(N)cc1 | 0.4 | 30 | 64 | 
CC(C)CN([C@H](CO)CCCCNC(=O)[C@@H](NC(=O)c1ccc(O)c([N+](=O)[O-])c1)C(c1ccccc1)c1ccccc1)S(=O)(=O)c1ccc(N)cc1 | 0.56 | 35 | 55 | 
COC(=O)N[C@H](C(=O)NCCCC[C@H](CO)N(CC(C)C)S(=O)(=O)c1ccc(N)cc1)C(c1ccccc1)c1ccccc1 | 25 |  | 3000 | 
CC(C)CN([C@H](CO)CCCCNC(=O)[C@@H](NC(=O)C1CC1)C(c1ccccc1)c1ccccc1)S(=O)(=O)c1ccc(N)cc1 | 0.43 | 46 | 25 | 17
CC(C)CN([C@H](CO)CCCCNC(=O)[C@@H](NC(=O)N(C)C)C(c1ccccc1)c1ccccc1)S(=O)(=O)c1ccc(N)cc1 | 0.44 | 56 | 62 | 
CC(C)CN([C@H](CO)CCCCNC(=O)[C@@H](NC(=O)c1cnccc1O)C(c1ccccc1)c1ccccc1)S(=O)(=O)c1ccc(N)cc1 | 0.5 |  |  | 
CC(C)CN([C@H](CO)CCCCNC(=O)[C@@H](NC(=O)C1CCCCC1)C(c1ccccc1)c1ccccc1)S(=O)(=O)c1ccc(N)cc1 | < 3.8 | 186 | 93 | 
CC(C)CN([C@H](CO)CCCCNC(=O)[C@@H](NC(=O)c1ccc[nH]1)C(c1ccccc1)c1ccccc1)S(=O)(=O)c1ccc(N)cc1 | 0.43 | 51 | 34 | 
CC(C)CN([C@H](CO)CCCCNC(=O)[C@@H](NC(=O)c1ccc([N+](=O)[O-])c(O)c1)C(c1ccccc1)c1ccccc1)S(=O)(=O)c1ccc(N)cc1 | 0.33 | 10 | 16 | 
CC(C)CN([C@H](CO)CCCCNC(=O)[C@@H](NC(=O)OCc1ccncc1)C(c1ccccc1)c1ccccc1)S(=O)(=O)c1ccc(N)cc1 | 0.39 | 13 | 20 | 4
CC(C)CN([C@H](CO)CCCCNC(=O)[C@@H](NC(=O)c1ccccc1O)C(c1ccccc1)c1ccccc1)S(=O)(=O)c1ccc(N)cc1 | 0.63 | 134 | 64 | 
CC(C)CN([C@H](CO)CCCCNC(=O)[C@@H](NC(=O)c1ccc(O)cc1)C(c1ccccc1)c1ccccc1)S(=O)(=O)c1ccc(N)cc1 | 0.53 | 34 | 88 | 
CC(C)CN([C@H](CO)CCCCNC(=O)[C@@H](NC(=O)OC(C)(C)C)C(c1ccccc1)c1ccccc1)S(=O)(=O)c1ccc(N)cc1 | 0.4 | 290 | 41 | 
COC(=O)N[C@H](C(=O)NCCCC[C@@H](CO)N(CC(C)C)S(=O)(=O)c1ccc(N)cc1)C(c1ccccc1)c1ccccc1 [PPL-100] | 0.5 | 38 |  | 19
